Compound activity: PubChem, The Scripps Research Institute Molecular Screening Center
A selection: hits, their analogues and other compounds. The true share with any hit is near 3.9%.
CHRM1 agonist = agonists of human M1 muscarinic receptor | CHO-K1 hM1, Fluo-8 calcium fluorescence, agonist mode; 0% DMSO, 100% acetylcholine EC100 | 0.33% of 360,000 active | activation, % at 3 µM | P11229;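 active = activation above the run's mean compound activation plus 3 SD, cut at about 16% in these data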;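 note: peak over basal fluorescence ratio within a 140 s kinetic read after compound addition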
TAAR1 antagonist = human TAAR1 antagonism | Q96RJ0 | 1.5% of 360,000 active | CHO RD-HGA16 TAAR1, Fluo-8 calcium fluorescence, antagonist | inhibition, % at 3 µM;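 active = inhibition above a per-plate cutoff, the mean inhibition of test compounds on that plate plus 3 SD, cut at about 49% in these data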
Target sequence (Q96RJ0 whole entry, looked up): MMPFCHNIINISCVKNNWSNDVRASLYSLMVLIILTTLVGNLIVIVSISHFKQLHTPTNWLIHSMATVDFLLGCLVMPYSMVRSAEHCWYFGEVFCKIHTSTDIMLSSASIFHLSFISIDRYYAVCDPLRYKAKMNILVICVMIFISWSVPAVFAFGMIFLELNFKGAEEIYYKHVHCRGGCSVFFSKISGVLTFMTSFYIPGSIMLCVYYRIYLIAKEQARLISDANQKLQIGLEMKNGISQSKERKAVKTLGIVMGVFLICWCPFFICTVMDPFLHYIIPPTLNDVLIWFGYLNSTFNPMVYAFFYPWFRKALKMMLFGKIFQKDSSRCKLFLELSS
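Assay system: RD-HGA16 CHO cells with stable hTAAR1 and Gα16 / Reagent: EC80 β-phenethylamine stimulus / Doses: 3 µM, single point / Timing: dye loading 75 min at 37 °C, then 30 min room temperature / Measured by: Fluo-8 intracellular calcium dye fluorescence, real-time kinetic reads / Controls: vehicle wells and EC80 agonist wells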
TAAR1 ag = agonists of human TAAR1; Q96RJ0; CHO RD-HGA16 TAAR1, Fluo-8 calcium fluorescence; vehicle wells 0%, saturating PEA agonist 100%; activation, % at 3 µM; 0.99% of 360,000 active;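 active = activation above the mean activation of all test compounds in the run plus 3 SD, cut at about 38% in these data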
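Signal – calcium-sensitive Fluo-8 signal, excitation 470-495, emission 515-575 nm · System – RD-HGA16 (CHO) cells co-expressing Gα16 and hTAAR1 · Incubation – 17-24 h seeding, 75 min 37 °C dye, 30 min RT · Compound dosing – 3 µM single concentration · Repeats – no replicates (n 1)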
M1 PAM = potentiates human M1 receptor response to acetylcholine; CHO-K1 hM1, Fluo-8 calcium fluorescence, ACh EC20; 0% = ACh EC20, 100% = maximal ACh; activation, % at 3 µM; 0.088% of 360,000 active; in the data active = activation above about 19%, passing the limit was not always enough
HTR2A ag = agonists of mouse serotonin 5-HT2A receptor (HTR2A); activation, % at 7.6 µM; P35363; CHO-K1 mHTR2A beta-arrestin complementation, luminescence; percent of 30 µM serotonin response; 0.66% of 360,000 active;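 active = activation above a run cutoff, the mean activation of all tested compounds plus 3 SD, cut at about 14% in these data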
CHRM1 antagonist = blocks human M1 muscarinic receptor; P11229; CHO-K1 hM1, Fluo-8 calcium fluorescence, ACh EC80 antagonist; inhibition, % at 3 µM; 1.3% of 360,000 active; AID 588852;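 active = percent inhibition above its own plate's cutoff, namely the mean of that plate's compound wells plus 3 SD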;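 note: peak over basal fluorescence ratio during 140 s after agonist addition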
Hits are given with their value; n = inactive; x = no result given.

SMILES | CHRM1 agonist | TAAR1 antagonist | TAAR1 ag | M1 PAM | HTR2A ag | CHRM1 antagonist
N#CC1(NC(=O)CN2CCN(S(=O)(=O)c3ccccc3F)CC2)CCCC1 | n | n | n | n | n | n
Cc1nc2ccccc2c(N)c1C(=O)/C=C/c1ccccc1 | n | n | 40.9 | n | n | n
c1ccc(CN2CCN(c3ncnc4c3[nH]c3ccccc34)CC2)cc1 | n | n | n | n | 23.8 | n
Cn1nc(CC(=O)NCc2ccc(C(F)(F)F)cc2)c2ccccc2c1=O | n | 52 | n | n | n | n
NC(=O)c1ncn([C@@H]2O[C@H](C(=O)N[C@H](Cc3c[nH]c4ccccc34)C(=O)N3CCN(C(=O)C4CC4)CC3)[C@@H](O)[C@H]2O)n1 | x | n | n | x | x | x
COC(=O)C1=C(C)N(Cc2ccccc2C(F)(F)F)C(=NCc2ccc(OC)cc2)NC1c1ccccc1C(F)(F)F (stereo unspecified) | x | n | n | x | x | x
COc1ccccc1NS(=O)(=O)c1cccc(NC(=O)c2cncc(Br)c2)c1 | n | 51 | n | n | n | n
Fc1ccc(-c2[nH]ncc2CN2CCN(c3ccc(F)cc3)CC2)cc1 | 16.8 | n | n | n | n | n
CCOc1cccc(C(=O)Nc2ccc3c(c2)OCCO3)c1 | n | n | n | n | n | n
CCN1CCN(CC2CC3C=CC2C3)CC1 (stereo unspecified) | n | n | n | n | n | n
COc1ccc(NC(=S)Nc2nc(CC(=O)Nc3ccccc3OC)cs2)cc1 | n | n | n | n | n | n
CC(C)(C)c1ccc(-n2nc(C#N)c(Cl)cc2=O)cc1 | n | 97.2 | n | n | n | 44.6
Oc1ccc(C[C@@H]2CNCCN2CC2CCCCC2)cc1 | n | n | n | n | n | n
COc1cccc(OC)c1OCCCN1CCC(Cc2ccccc2)CC1 | n | n | n | n | n | 45
Cc1cc(Cl)ccc1OCC(=O)N(Cc1cccs1)C1CCS(=O)(=O)C1 (stereo unspecified) | n | n | n | n | n | n
CC1CCC(C(C)C)C(OC(=O)Cn2c(-c3ccc(F)cc3)[n+](C)c3ccccc32)C1 (stereo unspecified) | n | n | n | n | n | 51
CC[n+]1c(/C=C2\Sc3ccccc3N2C)ccc2cccc(C)c21 | 21.7 | n | n | n | n | 53.8
CN1C(=O)C2C(c3ccc(N(C)C)cc3)=NN(Cc3ccccc3)C2C1=O (stereo unspecified) | n | n | n | n | n | n
CCCCc1c(-c2ccccc2OC)ncn1Cc1ccc(-c2ccccc2)cc1 | x | n | n | x | n | x
Cc1[nH]c(=O)[nH]c(=O)c1S(=O)(=O)N1CCCC(C(=O)N2CCN(c3ccccc3Cl)CC2)C1 (stereo unspecified) | n | x | x | n | n | n
O=C(Nc1ccc(Cc2ccncc2)cc1)c1ccc(Cl)c([N+](=O)[O-])c1 | n | 74 | n | n | n | n
CCC/C(=C1/c2ccccc2C(=O)N1c1ccccc1)c1ccc2[nH]ccc2c1 | n | 57.6 | n | n | n | n
Clc1ccccc1OCCNc1nc(NCC2CC2)nc2ccsc12 | n | 49 | n | n | n | n
Cc1ccccc1CN1CCN(S(=O)(=O)c2ccc(Cl)s2)CC1 | n | n | n | n | n | n
COCc1c(CCl)cnc(C)c1O | n | n | n | n | n | n
SMILES | CHRM1 agonist | TAAR1 antagonist | TAAR1 ag | M1 PAM | HTR2A ag | CHRM1 antagonist
COc1ccc2cc(-c3ccccc3)c(=O)oc2c1 | n | n | n | n | n | n
O=C(O)/C=C/C(=O)N1CCN(C(c2ccccc2)c2ccccc2)CC1 | n | n | n | n | n | 42
NC(c1csc(Nc2cc(Oc3ccccc3)ncn2)n1)C1CCCCC1 (stereo unspecified) | n | n | 42.7 | n | n | n
COC(=O)c1c(NC(=O)CC2SC(N)=NC2=O)sc(C)c1C (stereo unspecified) | n | n | n | n | n | n
CC(=O)Nc1cccc(NC(=O)Nc2ccc(C(C)=O)cc2)c1 | n | n | n | n | n | n
CCC(c1nnnn1Cc1ccccc1)N(Cc1ccco1)Cc1cc2cc(OC)ccc2[nH]c1=O (stereo unspecified) | n | n | n | n | n | n
Cc1cc(C)nc(N/N=C/C2=C(O)CC(c3ccccc3)CC2=O)n1 (stereo unspecified) | x | n | n | x | x | x
CN(C)CCO[C@@H](c1ccc(Cl)cc1)c1ccccn1 | n | n | n | n | n | 44
COc1ccccc1N(Cc1ccccc1)S(=O)(=O)c1cccc(C(=O)Nc2ccc(C)cn2)c1 | n | 50 | n | n | n | n
CN(CC(=O)Nc1ccccc1N1CCOCC1)S(=O)(=O)c1ccc(F)cc1 | n | n | n | n | n | n
CCCCCn1c(=O)[nH]c2cc(C(=O)N3CCN(C(=O)OCC)CC3)ccc2c1=O | n | n | n | n | n | 49.4
CCN(CC)S(=O)(=O)c1ccc(Cl)c(NC(=O)COc2ccc3c(C)cc(=O)oc3c2)c1 | n | n | n | n | n | n
COc1ccccc1NS(=O)(=O)c1cccc(NC(=O)CCNC(=O)c2ccccc2OC)c1 | n | 57 | n | n | n | n
O=C(COc1ccc2ccccc2c1)Nc1ccc2c3c(cccc13)CC2 | n | n | n | n | n | n
CC(C)(C)c1ccc(C(=O)N2CCC(=O)N(C(CO)Cc3ccccc3)CC2)cc1 (stereo unspecified) | n | n | 46 | n | n | n
CC(/C=N/Nc1nc2ccccc2[nH]1)=C\c1ccccc1 | n | n | 40 | n | n | n
CC(=O)N/C(=C\c1ccccc1)C(=O)OCC(=O)N(C)C1CCCCC1 | n | n | n | n | n | n
Cc1ccc(-n2nc3c(=O)n(C(C)C(=O)NCCC4=CCCCC4)nc(C)c3c2C)cc1 (stereo unspecified) | n | n | 37.9 | n | n | n
O=C(COC(=O)C1CC2C=CC1C2)Nc1cccc(S(=O)(=O)N2CCCCCC2)c1 (stereo unspecified) | n | 67.7 | n | n | n | n
COc1ccccc1NS(=O)(=O)c1cccc(NC(=O)NCCCl)c1 | n | n | n | n | n | n
CS(=O)(=O)N1CCN(CC2CC3C=CC2C3)CC1 (stereo unspecified) | 44.6 | n | n | n | n | n
CN1C(=O)/C(=C/c2ccccc2OCc2ccc(F)cc2)N(C)C1=S | n | n | n | n | n | 100.2
COc1ccccc1C(CNC(=O)c1ccc(-c2ccccc2Cl)o1)N1CCCC1 (stereo unspecified) | n | n | n | n | n | 84
CCC1CCCCN1CCCNC(=O)CNC(=O)c1nn(-c2ccc(OC)c(Cl)c2)c(=O)c2ccccc12 (stereo unspecified) | n | n | n | n | n | 49
O=C(NCC(c1ccco1)N1CCc2ccccc2C1)c1ccccc1Br (stereo unspecified) | n | n | n | n | n | n
